“Also recorded” adds a separate entry of the source.
B1: Frabin-GFP: full length Frabin-GFP expressed in Cos7 cells (protein)
chain: MEEIKPASASCVSKEKPSKVSDLISRFEGGSSLSNYSDLKKESAVNLNAPRTPGRHGLTTTPQQKLLSQHLPQRQGNDTDKTQGAQTCVANGVMAAQNQMECEEEKAATLSSDTSIQASEPLLDTHIVNGERDETATAPASPTTDSCDGNASDSSYRTPGIGPVLPLEERGAETETKVQERENGESPLELEQLDQHHEMKETNEQKLHKIANELLLTERAYVNRLDLLDQVFYCKLLEEANRGSFPAEMVNKIFSNISSINAFHSKFLLPELEKRMQEWETTPRIGDILQKLAPFLKMYGEYVKGFDNAMELVKNMTERIPQFKSVVEEIQKQKICGSLTLQHHMLEPVQRIPRYEMLLKDYLRKLPPDSLDWNDAKKSLEIISTAASHSNSAIRKMENLKKLLEIYEMLGEEEDIVNPSNELIKEGQILKLAARNTSAQERYLFLFNNMLLYCVPKFSLVGSKFTVRTRVGIDGMKIVETQNEEYPHTFQVSGKERTLELQASSAQDKEEWIKALQETIDAFHQRHETFRNAIAKDNDIHSEVSTAELGKRAPRWIRDNEVTMCMKCKEPFNALTRRRHHCRACGYVVCWKCSDYKAQLEYDGGKLSKVCKDCYQIISGFTDSEEKKRKGILEIESAEVSGNSVVCSFLQYMEKSKPWQKAWCVIPKQDPLVLYMYGAPQDVRAQATIPLLGYVVDEMPRSADLPHSFKLTQSKSVHSFAADSEELKQKWLKVILLAVTGETPGGPNEHPATLDDHPEPKKKSEC
modifications: left off: GFP, end not stated, kept
B2: DDB_G0280015: PH domain Interacting with OCRL, 741 amino acid protein of D. discoideum (protein)
chain: MESSSMTTNNNNNNSTISPSSSTTSISTSKNNDFLTLHKAYIDEWLMVSFLPILKTTYDGENNFYDISNLNIKNVNQRNIPFSEQLFALDRQFQNLINQWEKLSRSDQQRAAKIESYQQSFYTFIDRIKSTLEKTMVELGGSLEDSNFLAAAISLKEKQSKNKRLTIMARSRISPGGTSSTQYQHQMHLTGPISIVWNEILIIITRKVNEEVVRLQTENINNNIKNINNSEFNITNDIYQFNNNNLTQANKLEINNQRQKLYQQALSNIVPMLFEWRIMMANAQKVISEEKRFKVNPFIPTTVYDHNSSSFISAPILISTTNKTATTLLNNLNNNNIINNNNNNNNNNNNNNNNNNNNNNNNNSSSNSNNNNNSPISNSPSSSSPSPSSPTLTNRPSFINYDNQNNENNINNNNNNENNIGNNNINNNNSNENSDNKFSEEINISSSPPGTSGMTNSTSNLPTIASPTSWTKAVKRPAMSSSGGNIPILNNLGTSLNNNNNNKQIQDNNNNNLNTINANSNGNNNNSSNNVNSENNNIPTGGIIKQGWMKKRGTKNKSWKKRYFILDMKKTLRYYKDNSKIPHGNNSNNSGGGSSSNNNNCNSGNNNNGLNGGSGKGDQVNGNNISLPIGNNPHFHSSSGSGIPTTSPSMSSSSTSLENNDILSSFDHLKYKGSIDLYTSLVVAIKPSTFNVNINNSGSFKEDNNSYFGMDIITPSRTWNFCCESSKSMEDWLIVLKSANK
B3: DDB_G0275301: OCRL-Interacting Bar domain Protein of D. discoideum (protein)
chain: MFKKGLDVLSKTKNAAVSSMTELETESDEVQNAKVALKNMKWSIKLLIQLAKNYFATSDKQVQQGTAFSVILQRFSEKISHTNYIINQTLPLSDSLREVGEGIKNSSTYFQQYTQIFCDKFATNIEALYVGHVKKVATLEKQQEESRIKYNNALNYLKSTQKSGHTGTKLAEKTTEYENAKAYYEQISLNLISATNDMVNYVQREVAVQMKQFVAEQQLMVQECIKMWVIAENKLFNSQSPVNTTSTTSPNTYGDYNNNANTVNLSKLSLDKEEQPPQPYQPPQQHSPPQQTFHQSPPTDFSSQHQQYSFDQSSPQETYQPPQQQQPEGQKSPNPFDDKNPFDN
B4: GxcU: putative Rho-GEF of D. discoideum (protein)
chain: MDTKNKEILGSTIKAWIGRKRYKTMMVNKTNRDKVAKEILDTEQIYVRNLETIVQFYLKPLRNINPPLLSPKSIQIIFGHIEDLLSLNTELLTSIQDRMTTWYQDKRLGDIFTKMAPYLKVYTEYCGNYDKAVARLKQKSDESRDLQMFLKRVTSENSFGLDLNSLLVTPIQRIPRYKLLLQSLIQLTPVEFSDYPTLAKALENVALVADHINESIREKQNSEKILTIQKRFTGQCPPLLAPLRTFIREGSLTKVCRKDHKKRWFILFSDALVYGNRIDTAVGNPIYKFHRLLPLSNTKIANLDDTKHKNSFQLIHPIKSFTLIADTEQEKSSWMNSFSDAQNFLLRNEGSVARMNKQYRSINILKPKEEETVSTAPVWIPDSEAIQCMECTIKFTTIRRRHHCRRCGNVVCGKCSEQKWTLDQYKKDARVCKTCYNYLSISSSRSNENNVSSSNNLSTPTSTFTATTATATAPFGTLTDGASLADVSSDSEGEDNSSSINDSNPDMPIINGLSSIQIDNTPVILNTVNPSPPLLSQPQPQQPQQPQLQPLQQPLQQPPQPPQPPQTNHKSFIATHTAYNKENSLKSTSPSSSFIETSTSTSASTSTSTSTSTSTSTSTSTSTSTSTSNSTSNSTLTPGPPMLSKSNAGNSSLLDFCKSYIQNSPNVSPAKVEKHKHSSSSSSASNSPMQSRTNLDIPSTTTTSTSKGSISPTQSSESIVLPELKPITHDPLVTSNNSSSTLKVNQPIQHTNSSSKLNVIVSTPQTTQTTENNVNNTNTNTTTTNNNNNNNNNNNNNNNNNNNNNNNNNNNNSDVSSPKPTTKSLPPTPPTKKLPPTPPPKPLPPQPTLPQQPTLPPQPNLPPQPNLPPQPNLPPQPNLPPQPNLPQQPDLSQPPPQQQQQPTLDQAPPRPPKPNQDSRSQSFLCISSTVNSTPPTPPPKRIISTHPANTSFIYQPQQYVSSPNINNVPPPLPPPRIKSQAPIQRD

Columns and labels:
[1] = system: human OCRL ASHRhoGAP domain; test: Peptide array overlay with GST-hOCRL-ASHRhoGAP; type: binding; conditions: summary statement, test not specified at the place
[2] = system: endogenous OCRL (mouse brain extracts); test: GST-F&H peptide pull down of endogenous OCRL from mouse brain extracts; type: binding; conditions: GST fusions of 13 amino acid F&H motif peptides, Ses2 and APPL1 as positive controls
[3] = system: F&H surface of Dd5P4 (GFP-Dd5P4 WT vs W620A); test: GFP immunoprecipitation and mass spectrometry of GFP-Dd5P4 interactors; type: binding, Dictyostelium discoideum; conditions: triplicate GFP immunoprecipitates; Dd5P4- cells expressing GFP-Dd5P4 WT vs W620A; label-free quantitation
How it was run: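 Cells were grown to 80% confluency in HL5 (glucose, vitamins, trace elements), with fusion strains under 5 µg/ml G418. Lysis buffer: 20 mM Tris pH 8, 10% glycerol, 100 mM NaCl, 1 mM EDTA, 1 mM DTT. Untransfected WT cells served as negative control. Beads were digested overnight with trypsin at 37°C, then StageTip-desalted. C18 nanoLC used a 95-min 5–30% acetonitrile gradient into a Q Exactive, with data-dependent top-10 MS/MS.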

[4] = system: endogenous OCRL (Cos7 cells); test: Frabin-GFP anti-GFP co-immunoprecipitation with endogenous OCRL in Cos7 cells; type: binding; conditions: full length Frabin-GFP, GFP-trap beads, Western blot
How it was run: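 Frabin-GFP expressed in Cos7 cells by nucleofection, then pulled down on GFP-trap beads and washed extensively. Western blot detected Frabin-GFP with anti-GFP antibody and endogenous OCRL with mouse anti-human OCRL antibody.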

Row | Molecule | enrichment in GFP-Dd5P4 immunoprecipitates [3] | also measured
1 | AFHQRHETFRNAI* [Frabin] |  | strength of Frabin F&H peptide interaction with OCRL [1]: strong; enrichment of endogenous OCRL by GST-F&H peptide [2]: specifically enriched endogenous OCRL
2 | DDB_G0284853: mycBP2/Highwire-like protein of D. discoideum | specifically enriched in precipitates from GFP-Dd5P4-expressing cells versus negative control precipitates, but not in precipitates from GFP-Dd5P4^W620A-expressing cells | 
3 | B1 |  | coprecipitation of endogenous OCRL with Frabin-GFP [4]: weak but specific interaction with endogenous OCRL; also recorded: weak, albeit specific, coprecipitation with OCRL
4 | B2 | specifically enriched in precipitates from GFP-Dd5P4-expressing cells versus negative control precipitates, but not in precipitates from GFP-Dd5P4^W620A-expressing cells | 
5 | B3 | specifically enriched in precipitates from GFP-Dd5P4-expressing cells versus negative control precipitates, but not in precipitates from GFP-Dd5P4^W620A-expressing cells | 
6 | B4 | specifically enriched in precipitates from GFP-Dd5P4-expressing cells versus negative control precipitates, but not in precipitates from GFP-Dd5P4^W620A-expressing cells | 

— publication PMC6743453 (Molecular Biology of the Cell, 2019)
